# Values joined by “and” are separate entries in the source; they are usually repeats but may differ in a detail not shown here. Equal values may be shown once.
# Test system: HEK-293T
# Assay: Multiplex assay against HEK293T;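 as to Population Tubulin-Different-Phenotype (%): share of the cells with healthy nuclei that show this phenotype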
# Format: toxicity, cell-based
# Conditions: human
# How it was run: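 Cells stained live at seeding with Hoechst33342, BioTracker Green Microtubule Cytoskeleton Dye, MitoTracker Red and Annexin V Alexa Fluor 680 were imaged on a CQ1 microscope at 37°C and 5% CO2 after compound addition. Their classification by CellPathfinder machine-learning gating ran from Hoechst high-intensity objects versus normal cells, to healthy, pyknosed or fragmented nuclei among normal cells, to mitotic or apoptotic among pyknosed cells. Tubulin, mitochondrial-mass and membrane-permeability phenotypes are per cents of healthy-nucleus cells.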
# [1] = 12 h, 10 µM, compound concentration 10 uM, replicate 1
# [2] = 12 h, 10 µM, compound concentration 10 uM, replicate 2
# [3] = 24 h, 10 µM, compound concentration 10 uM, replicate 1
# [4] = 24 h, 10 µM, compound concentration 10 uM, replicate 2
# [5] = 12 h, 1 µM, compound concentration 1 uM, replicate 1
# [6] = 12 h, 1 µM, compound concentration 1 uM, replicate 2
# [7] = 24 h, 1 µM, compound concentration 1 uM, replicate 1
# [8] = 24 h, 1 µM, compound concentration 1 uM, replicate 2
# [9] = 48 h, 1 µM, compound concentration 1 uM, replicate 1
# [10] = 48 h, 1 µM, compound concentration 1 uM, replicate 2
# [11] = 48 h, 10 µM, compound concentration 10 uM, replicate 1
# [12] = 48 h, 10 µM, compound concentration 10 uM, replicate 2
structure (smiles),measurement,setting,value
CN(C)c1ncnc(-c2ccc3nc(Nc4cc(CN5CCN(C(=O)CC(F)(F)F)CC5)ccn4)[nH]c3c2)c1Cl [BAY-440],Population Apoptotic (%),[1],24% and 18%
same,Population Fragmented Nuclei (%),[1],30% and 12%
same,Population Hoechst High Intensity Objects (%),[1],21% and 12%
same,Population Mitochondria Different-Phenotype (%),[1],16% and 8%
same,Population Mitotic Cells (%),[1],75% and 81%
same,Population Normal (%),[1],78% and 87%
same,Population Pyknosed Nuclei (%),[1],49% and 24%
same,Total Cell Count,[1],575 and 589
same,Population Apoptotic (%),[2],16% and 6%
same,Population Fragmented Nuclei (%),[2],2% and 5%
same,Population Healthy Nuclei (%),[2],79% and 89%
same,Population Hoechst High Intensity Objects (%),[2],3% and 1%
same,Population Membrane Permeable-Phenotype (%),[2],12% and 6%
same,Population Mitotic Cells (%),[2],83% and 93%
same,Population Normal (%),[2],96% and 98%
same,Total Cell Count,[2],1131 and 1517
same,Population Fragmented Nuclei (%),[3],29% and 10%
same,Population Membrane Permeable-Phenotype (%),[3],10% and 16%
same,Population Mitotic Cells (%),[3],66% and 89%
same,Population Normal (%),[3],78% and 94%
same,Population Tubulin-Different-Phenotype (%),[3],65% and 25%
same,Total Cell Count,[3],555 and 720
same,Population Apoptotic (%),[4],16%
same,Population Healthy Nuclei (%),[4],76% and 79%
same,Population Hoechst High Intensity Objects (%),[4],4% and 2%
same,Population Membrane Permeable-Phenotype (%),[4],8% and 13%
same,Population Mitotic Cells (%),[4],83%
same,Population Normal (%),[4],95% and 97%
same,Total Cell Count,[4],1110 and 2572
COc1ncc(-c2ccc3nccc(-c4ccnnc4)c3c2)cc1NS(=O)(=O)c1ccc(F)cc1F [OMIPALISIB],Population Apoptotic (%),[5],60%
same,Population Fragmented Nuclei (%),[5],17%
same,Population Healthy Nuclei (%),[5],18%
same,Population Hoechst High Intensity Objects (%),[5],20%
same,Population Membrane Permeable-Phenotype (%),[5],2%
same,Population Mitochondria Different-Phenotype (%),[5],81%
same,Population Mitotic Cells (%),[5],39%
same,Population Normal (%),[5],80%
same,Population Pyknosed Nuclei (%),[5],64%
same,Population Tubulin-Different-Phenotype (%),[5],24%
same,Total Cell Count,[5],255
same,Population Apoptotic (%),[6],27%
same,Population Fragmented Nuclei (%),[6],8%
same,Population Healthy Nuclei (%),[6],14%
same,Population Hoechst High Intensity Objects (%),[6],6%
same,Population Membrane Permeable-Phenotype (%),[6],0%
same,Population Mitochondria Different-Phenotype (%),[6],37%
same,Population Mitotic Cells (%),[6],72%
same,Population Normal (%),[6],93%
same,Population Pyknosed Nuclei (%),[6],77%
same,Population Tubulin-Different-Phenotype (%),[6],16%
same,Total Cell Count,[6],180
same,Population Apoptotic (%),[1],62%
same,Population Fragmented Nuclei (%),[1],12%
same,Population Healthy Nuclei (%),[1],20%
same,Population Hoechst High Intensity Objects (%),[1],22%
same,Population Membrane Permeable-Phenotype (%),[1],0%
same,Population Mitochondria Different-Phenotype (%),[1],97%
same,Population Mitotic Cells (%),[1],37%
same,Population Normal (%),[1],77%
same,Population Pyknosed Nuclei (%),[1],67%
same,Population Tubulin-Different-Phenotype (%),[1],39%
same,Total Cell Count,[1],238
same,Population Apoptotic (%),[2],34%
same,Population Fragmented Nuclei (%),[2],4%
same,Population Healthy Nuclei (%),[2],12%
same,Population Hoechst High Intensity Objects (%),[2],6%
same,Population Membrane Permeable-Phenotype (%),[2],5%
same,Population Mitochondria Different-Phenotype (%),[2],42%
same,Population Mitotic Cells (%),[2],65%
same,Population Normal (%),[2],93%
same,Population Pyknosed Nuclei (%),[2],83%
same,Population Tubulin-Different-Phenotype (%),[2],26%
same,Total Cell Count,[2],161
same,Population Apoptotic (%),[7],47%
same,Population Fragmented Nuclei (%),[7],21%
same,Population Healthy Nuclei (%),[7],6%
same,Population Hoechst High Intensity Objects (%),[7],22%
same,Population Mitochondria Different-Phenotype (%),[7],71%
same,Population Mitotic Cells (%),[7],52%
same,Population Normal (%),[7],77%
same,Population Pyknosed Nuclei (%),[7],71%
same,Population Tubulin-Different-Phenotype (%),[7],50%
same,Total Cell Count,[7],280
same,Population Apoptotic (%),[8],29%
same,Population Fragmented Nuclei (%),[8],5%
same,Population Healthy Nuclei (%),[8],14%
same,Population Hoechst High Intensity Objects (%),[8],6%
same,Population Membrane Permeable-Phenotype (%),[8],0%
same,Population Mitochondria Different-Phenotype (%),[8],40%
same,Population Mitotic Cells (%),[8],70%
same,Population Normal (%),[8],93%
same,Population Pyknosed Nuclei (%),[8],79%
same,Population Tubulin-Different-Phenotype (%),[8],24%
same,Total Cell Count,[8],178
same,Population Apoptotic (%),[3],53%
same,Population Fragmented Nuclei (%),[3],14%
same,Population Healthy Nuclei (%),[3],20%
same,Population Hoechst High Intensity Objects (%),[3],24%
same,Population Membrane Permeable-Phenotype (%),[3],2%
same,Population Mitochondria Different-Phenotype (%),[3],91%
same,Population Mitotic Cells (%),[3],46%
same,Population Normal (%),[3],75%
same,Population Pyknosed Nuclei (%),[3],64%
same,Population Tubulin-Different-Phenotype (%),[3],52%
same,Total Cell Count,[3],228
same,Population Apoptotic (%),[4],37%
same,Population Fragmented Nuclei (%),[4],5%
same,Population Healthy Nuclei (%),[4],19%
same,Population Hoechst High Intensity Objects (%),[4],11%
same,Population Membrane Permeable-Phenotype (%),[4],3%
same,Population Mitochondria Different-Phenotype (%),[4],57%
same,Population Mitotic Cells (%),[4],63%
same,Population Normal (%),[4],88%
same,Population Pyknosed Nuclei (%),[4],75%
same,Population Tubulin-Different-Phenotype (%),[4],46%
same,Total Cell Count,[4],150
same,Population Fragmented Nuclei (%),[9],30%
same,Population Healthy Nuclei (%),[9],5%
same,Population Hoechst High Intensity Objects (%),[9],22%
same,Population Membrane Permeable-Phenotype (%),[9],0%
same,Population Mitochondria Different-Phenotype (%),[9],75%
same,Population Normal (%),[9],77%
same,Population Pyknosed Nuclei (%),[9],64%
same,Population Tubulin-Different-Phenotype (%),[9],41%
same,Total Cell Count,[9],286
same,Population Apoptotic (%),[10],44%
same,Population Fragmented Nuclei (%),[10],7%
same,Population Healthy Nuclei (%),[10],36%
same,Population Hoechst High Intensity Objects (%),[10],7%
same,Population Membrane Permeable-Phenotype (%),[10],1%
same,Population Mitochondria Different-Phenotype (%),[10],40%
same,Population Mitotic Cells (%),[10],55%
same,Population Normal (%),[10],92%
same,Population Pyknosed Nuclei (%),[10],55%
same,Population Tubulin-Different-Phenotype (%),[10],35%
same,Total Cell Count,[10],181
same,Population Apoptotic (%),[11],40%
same,Population Fragmented Nuclei (%),[11],20%
same,Population Healthy Nuclei (%),[11],24%
same,Population Hoechst High Intensity Objects (%),[11],21%
same,Population Membrane Permeable-Phenotype (%),[11],5%
same,Population Mitochondria Different-Phenotype (%),[11],76%
same,Population Mitotic Cells (%),[11],59%
same,Population Normal (%),[11],78%
same,Population Pyknosed Nuclei (%),[11],55%
same,Population Tubulin-Different-Phenotype (%),[11],57%
same,Total Cell Count,[11],202
same,Population Apoptotic (%),[12],38%
same,Population Fragmented Nuclei (%),[12],8%
same,Population Healthy Nuclei (%),[12],38%
same,Population Hoechst High Intensity Objects (%),[12],7%
same,Population Membrane Permeable-Phenotype (%),[12],0%
same,Population Mitochondria Different-Phenotype (%),[12],49%
same,Population Mitotic Cells (%),[12],61%
same,Population Normal (%),[12],92%
same,Population Pyknosed Nuclei (%),[12],54%
same,Population Tubulin-Different-Phenotype (%),[12],54%
same,Total Cell Count,[12],163
